These results are taken from ChEMBL document CHEMBL1141159, “Design, synthesis, and antiviral activity of 2'-deoxy-2'-fluoro-2'-C-methylcytidine, a potent inhibitor of hepatitis C virus replication” (2005).

Type in all cases: functional
A short description of experiment [1]: Cytotoxic concentration against bovine viral diarrhea virus (BVDV) in MDBK cells. The settings on record: Bos taurus. In a few lines:
(§1)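 Cytotoxicity (CC50) read by MTS colorimetric cell-proliferation assay after 4 days of compound exposure.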

The nature of experiment [2]: Effective concentration required to reduce cytopathic effects caused by bovine viral diarrhea virus (BVDV) in MDBK cells by 90%. The settings on record: Bos taurus. On the technique in general: Damage to the host cells serves as the signal in cytopathic effect assays.
Experiment [3] deals with Huh-7. Kind of experiment: Cytotoxic concentration against HCV replication RNA levels in Huh7 cells determined by HCV replicon assay. The settings on record: Homo sapiens. A digest of the protocol: as §1
Background: In antiviral work, replicon cells carry a viral genome segment that copies itself.

The test system of experiment [4] is Huh-7. Kind of experiment: Effective concentration required to reduce HCV replication RNA levels in Huh7 cells by 90% determined by HCV replicon assay. The settings on record: Homo sapiens. In a few lines:
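Subgenomic HCV replicon cells were treated with compound, and HCV RNA was quantified by real-time quantitative RT-PCR to derive the concentration giving 90% reduction.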

Structures are written as SMILES. Bounds are passed on as bounds.

What is called CC50 is the concentration that lowers cell viability or growth by half. For orientation: EC90 means the point of the concentration-response curve where the effect stands at 90%. Higher therefore signals weaker potency. `Nc1ccn([C@@H]2O[C@H](CO)[C@@H](O)[C@@H]2F)c(=O)n1`: the CC50 (in experiment [1]; in the experiment with Huh-7 [3]) was over 100 µM throughout. For the same molecule, the results for the EC90 (in experiment [2]; in the experiment on Huh-7 [4]) were over 100 µM and 6.5 µM, respectively.

On to `C[C@@]1(O)[C@H](O)[C@@H](CO)O[C@H]1n1ccc(N)nc1=O`, for which the CC50 (in experiment [1]; in the experiment with Huh-7 [3]) was over 100 µM in each case. Further, the figures for the EC90 (in experiment [2]; in the experiment on Huh-7 [4]) were 2.3 µM and 19 µM, respectively.

Regarding `C[C@@]1(F)[C@H](O)[C@@H](CO)O[C@H]1n1ccc(N)nc1=O`, the CC50 (in experiment [1]; in the experiment on Huh-7 [3]) was over 100 µM each time. Further, the EC90 in experiment [2] was over 100 µM; with Huh-7 [4], 5.4 µM.

As to `C[C@@]1(F)[C@H](O)[C@@H](CO)O[C@H]1n1ccc(=O)[nH]c1=O`, the CC50 (in experiment [1]; in the experiment with Huh-7 [3]) was over 100 µM each time. Moreover, the EC90 (in experiment [2]; with Huh-7 [4]) was over 100 µM each time.
